Measurements published in ChEMBL document CHEMBL1938331, “Discovery of novel and potent CRTH2 antagonists” (Bioorg Med Chem Lett, 2012).

Columns and labels:
[1] = molecular target: T1, Prostaglandin D2 receptor 2 (Homo sapiens, UniProt Q9Y5Y4); assay: Displacement of [3H]PGD2 from human CRTH2 receptor expressed in HEK293 cells after 2 hrs by scintillation counting; assay type: cell-based
T1 sequence (Q9Y5Y4 whole entry): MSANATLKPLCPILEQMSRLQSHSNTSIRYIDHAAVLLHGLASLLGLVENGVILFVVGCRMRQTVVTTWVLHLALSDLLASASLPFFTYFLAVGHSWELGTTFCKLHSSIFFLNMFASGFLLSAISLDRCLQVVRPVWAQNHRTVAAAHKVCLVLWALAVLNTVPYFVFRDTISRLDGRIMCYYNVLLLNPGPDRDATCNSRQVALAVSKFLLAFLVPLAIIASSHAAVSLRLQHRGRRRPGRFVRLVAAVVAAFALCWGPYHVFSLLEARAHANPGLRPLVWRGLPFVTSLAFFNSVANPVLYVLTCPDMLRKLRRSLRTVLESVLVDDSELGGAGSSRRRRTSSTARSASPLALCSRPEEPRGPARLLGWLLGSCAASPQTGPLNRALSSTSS
Outline: (§1)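 Disrupted HEK293 cells stably transfected with human or guinea pig CRTH2 (10 µg protein/well human; 20 µg protein/well guinea pig) in 10 mM BES, 1 mM EDTA, 10 mM MnCl2, pH 7.0, incubated with [3H]PGD2 and rising compound levels 2 h at 4 °C; filtered, scintillation counted; nonspecific binding with 10 µM DK-PGD2; IC50 for 50% binding loss; mean of ≥2 experiments.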

[2] = molecular target: T2, Chemoattractant receptor-homologous molecule expressed on Th2 cells (Cavia porcellus, UniProt Q56D28); assay: Displacement of [3H]PGD2 from guinea pig CRTH2 receptor expressed in HEK293 cells after 2 hrs by scintillation counting; assay type: cell-based; outline: as §1
T2 sequence (Q56D28 whole entry): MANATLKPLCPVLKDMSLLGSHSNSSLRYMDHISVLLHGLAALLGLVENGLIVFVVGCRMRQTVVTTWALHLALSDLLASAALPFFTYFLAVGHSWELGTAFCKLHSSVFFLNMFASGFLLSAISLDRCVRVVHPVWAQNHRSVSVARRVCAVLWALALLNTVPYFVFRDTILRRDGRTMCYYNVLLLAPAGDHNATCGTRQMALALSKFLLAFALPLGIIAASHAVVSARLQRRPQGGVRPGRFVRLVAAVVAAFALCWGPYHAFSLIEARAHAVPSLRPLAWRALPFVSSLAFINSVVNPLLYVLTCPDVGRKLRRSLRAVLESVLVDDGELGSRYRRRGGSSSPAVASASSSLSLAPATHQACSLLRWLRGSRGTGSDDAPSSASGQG

[3] = Cmax in Hartley guinea pig at 10 mg/kg, po; assay type: ADME, organism-based, Cavia porcellus; set-up: dose 10 mg/kg, route oral; conditions: in vivo
Outline: (§2)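 Guinea pigs fasted overnight, given 10 mg/kg orally as a 10 mg/mL suspension in 0.5% methylcellulose in water; plasma Cmax and AUC determined.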

[4] = AUC in Hartley guinea pig at 10 mg/kg, po; assay type: ADME, organism-based, Cavia porcellus; set-up: dose 10 mg/kg, route oral; conditions: plasma; outline: as §2
[5] = Clearance in guinea pig liver microsomes; assay type: ADME, Cavia porcellus, Microsome; conditions: read-out: CLH
[6] = molecular target: T3, Prostaglandin D2 receptor (Homo sapiens, UniProt Q13258); assay: Displacement of [3H]PGD2 from human DP1 receptor expressed in HEK293 cells after 2 hrs by scintillation counting; assay type: cell-based
T3 sequence (Q13258 whole entry): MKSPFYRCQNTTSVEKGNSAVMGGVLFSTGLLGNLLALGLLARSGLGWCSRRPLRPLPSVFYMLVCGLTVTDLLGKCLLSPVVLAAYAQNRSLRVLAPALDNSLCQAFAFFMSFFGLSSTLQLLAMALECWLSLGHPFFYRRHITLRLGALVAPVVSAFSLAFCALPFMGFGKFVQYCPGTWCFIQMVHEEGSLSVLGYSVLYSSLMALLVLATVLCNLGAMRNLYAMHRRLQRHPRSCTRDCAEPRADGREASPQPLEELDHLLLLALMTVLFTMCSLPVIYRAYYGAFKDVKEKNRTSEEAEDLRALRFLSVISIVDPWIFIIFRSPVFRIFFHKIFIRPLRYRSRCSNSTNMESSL
Outline: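 Disrupted HEK293 cells stably expressing human DP1 (10 µg protein/well) in 10 mM BES, 1 mM EDTA, 10 mM MnCl2, pH 7.0, incubated with [3H]PGD2 and increasing compound concentrations 2 h at 4 °C; glass-filter harvest and scintillation counting of retained radioactivity.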

| IC50 [1] [nM] | IC50 [2] [nM] | Cmax [3] [ng/mL] | AUC [4] [ng·h/mL] | CLint scaled [5] [mL/min/kg] | IC50 [6] [nM] | SMILES |
| --- | --- | --- | --- | --- | --- | --- |
| 5.5 | 17 | 40 | 270 | 766 | – | COc1ccc(C(=O)N(CCCc2cccc(OCC(=O)O)c2)CCC(c2ccccc2)c2ccccc2)cc1 |
| 17 | 128 | – | – | – | – | CC(Oc1cccc(CCCn2cc(C(c3ccccc3)c3ccccc3)ccc2=O)c1)C(=O)O (stereo not given) |
| 99 | 797 | – | – | – | – | O=C(O)COc1cccc(OCCn2cc(C(c3ccccc3)c3ccccc3)ccc2=O)c1 |
| 5.8 | 211 | – | – | – | – | COc1ccc(C(c2ccc(OC)cc2)c2ccc(=O)n(CCCc3cccc(OCC(=O)O)c3)c2)cc1 |
| – | > 1000 | – | – | – | – | CC(C)(Oc1cccc(CCCn2cc(C(c3ccccc3)c3ccccc3)ccc2=O)c1)C(=O)O |
| 11 | 359 | – | – | – | – | O=C(O)COc1cccc(CCCn2cc(C(c3ccc(F)cc3)c3ccc(F)cc3)ccc2=O)c1 |
| 502 | 990 | – | – | – | – | CCC(Oc1cccc(CCCn2cc(C(c3ccccc3)c3ccccc3)ccc2=O)c1)C(=O)O (stereo not given) |
| 13 | 52 | 2860 | 4850 | – | 5200 | O=C(O)CCCOc1cccc(CCCn2nc(C(c3ccccc3)c3ccccc3)ccc2=O)c1 |
| 18 | 147 | 730 | 2400 | – | – | O=C(O)COc1cccc(CCCn2nc(C(c3ccccc3)c3ccccc3)ccc2=O)c1 |
| 9.2 | > 1000 | – | – | – | – | O=C(O)COc1cccc(CCCn2cc(C(c3ccc(Cl)cc3)c3ccc(Cl)cc3)ccc2=O)c1 |
| 6.2 | 772 | – | – | – | – | Cc1ccc(C(c2ccc(C)cc2)c2ccc(=O)n(CCCc3cccc(OCC(=O)O)c3)c2)cc1 |
| 11 | 99 | 500 | 1020 | – | – | O=C(O)CCCOc1cccc(CCCn2cc(C(c3ccccc3)c3ccccc3)ccc2=O)c1 |
| – | 256 | 840 | 5950 | 120 | > 1000 | O=C(O)COc1cccc(CCCn2cc(C(c3ccccc3)c3ccccc3)ccc2=O)c1 |
| 9.7 | 18 | – | – | – | – | O=C(O)COc1cccc(CCCN(CCC(c2ccccc2)c2ccccc2)C(=O)c2ccccc2)c1 |
